Measurements gathered from unrelated publications.
Compare with care: the assays were run in different laboratories.
Target: Tyrosine-protein kinase ITK/TSK (ITK, Homo sapiens, UniProt Q08881)
Residues used in one study (Q08881 1-620): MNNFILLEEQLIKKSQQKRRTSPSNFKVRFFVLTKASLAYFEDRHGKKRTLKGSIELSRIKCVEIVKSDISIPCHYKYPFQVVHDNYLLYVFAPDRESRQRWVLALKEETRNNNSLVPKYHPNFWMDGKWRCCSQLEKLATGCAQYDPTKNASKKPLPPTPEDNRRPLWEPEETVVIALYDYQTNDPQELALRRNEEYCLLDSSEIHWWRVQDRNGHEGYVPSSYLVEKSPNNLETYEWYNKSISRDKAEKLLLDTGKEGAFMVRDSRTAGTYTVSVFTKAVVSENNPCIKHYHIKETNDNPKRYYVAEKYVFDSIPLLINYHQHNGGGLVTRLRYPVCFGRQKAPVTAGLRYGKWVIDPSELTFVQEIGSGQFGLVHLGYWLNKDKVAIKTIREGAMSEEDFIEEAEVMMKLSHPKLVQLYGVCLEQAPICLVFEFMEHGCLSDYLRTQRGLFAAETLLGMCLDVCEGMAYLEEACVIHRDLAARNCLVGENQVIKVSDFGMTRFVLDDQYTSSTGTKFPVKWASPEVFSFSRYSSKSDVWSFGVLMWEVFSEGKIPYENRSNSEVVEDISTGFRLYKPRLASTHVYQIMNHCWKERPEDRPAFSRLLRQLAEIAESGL

| SMILES | read-out | mode | technique | concentration | endpoint | value |
| --- | --- | --- | --- | --- | --- | --- |
| CC(C)(O)[C@H]1CC[C@H](Nc2ccc3ncc(-c4cccc(C(F)(F)F)c4)n3n2)CC1 | enzyme activity | inhibitor |  | 1 µM | remaining activity | 88.8% |
| Cc1nc(C2CCN(C(=O)c3ccc(OC(F)(F)F)cc3N)CC2)c2ncc(N3CCN(C)CC3)cc2n1 | cell-free assay |  | competition with immobilised ligand | 1 µM | remaining binding | 89% |
| COc1ccc(C(=O)Nc2sc3c(c2C(N)=O)CCCC3)cc1OC | enzyme activity | inhibitor |  | 0.5 µM | remaining activity | 99.6% |
| CCCOc1ccc([C@H]2[C@H](C(=O)O)[C@@H](c3ccc4c(c3)OCO4)CN2CC(=O)Nc2c(CC)cccc2CC)cc1 | cell-free assay |  | competition with immobilised ligand | 1 µM | remaining binding | 96% |
| COc1cc2c(N3CCN(C(=O)Nc4ccc(OC(C)C)cc4)CC3)ncnc2cc1OCCCN1CCCCC1 | cell-free assay |  |  | 0.5 µM | remaining signal | 99% |
| Cc1sc(C(=O)NC2COC2)cc1-n1cc(NC(=O)Nc2c(F)cccc2Cl)cn1 | enzyme activity | inhibitor |  | 10 µM | remaining activity | 94.4% |
| CN(C)C1CCN(CC#Cc2nn(C3CCCC3)c3nc(NCc4ccccc4)ncc23)C1 (stereo not shown) | enzyme activity | inhibitor | FRET | 0.1 µM | inhibition | 1% |
| Cc1ccc(C(=O)NCc2ccsc2)cc1C#Cc1cn(C(C)C)c2ncnc(N)c12 | enzyme activity | inhibitor |  | 1 µM | activity vs control | 97% |
| COc1cccc(CNC(=O)c2nc3scc(COCc4ccc(C(=O)O)cc4)c3c(=O)[nH]2)c1 | cell-free assay |  | competition with immobilised ligand | 1 µM | remaining binding | 86.8% |
| CN1CC(Oc2cnc(C#N)cc2-c2ccn3nc(NC(=O)C4CC4)cc3c2)C1 | enzyme activity | inhibitor |  | 1 µM | inhibition | 3% |
| COc1ccc2c(O[C@@H]3C[C@H]4C(=O)N[C@]5(C(=O)O)CC5/C=C\CCCCC[C@H](NC(=O)OC5CCCC5)C(=O)N4C3)cc(-c3csc(NC(=O)C(C)C)n3)nc2c1C (stereo partly shown) | cell-free assay |  | competition with immobilised ligand | 1 µM | remaining binding | 95% |
| Cc1cc(NC(=O)c2cccc3cc(-c4cccc5[nH]nc(N)c45)ccc23)ccc1F | enzyme activity | inhibitor |  | 0.1 µM | activity vs control | 104% |
| COc1cc2ncnc(Nc3ccc(Oc4ccccc4)cc3C)c2cc1OC | enzyme activity | inhibitor |  | 1 µM | inhibition | 3% |
| O=C(NC[C@@H]1[C@H]2CN(C(=O)OCc3cc(C(F)(F)F)cc(C(F)(F)F)c3)C[C@@H]12)c1ccc2[nH]nnc2c1 | cell-free assay |  | competition with immobilised ligand | 1 µM | remaining binding | 100% |
| O=c1c2ccccc2[nH]c(=S)n1CCN1CCC(=C(c2ccc(F)cc2)c2ccc(F)cc2)CC1 | enzyme activity | inhibitor |  | 0.5 µM | remaining activity | 97.1% |
| CNC(=O)c1cc(Oc2ccc(NC(=O)Nc3ccc(Cl)c(C(F)(F)F)c3)cc2)ccn1 | enzyme activity | inhibitor |  | 0.3 µM | inhibition | -10% |
| Cc1ccc(Nc2nccc(N(C)c3ccc4c(C)n(C)nc4c3)n2)cc1S(N)(=O)=O | cell-free assay |  |  | 0.5 µM | remaining signal | 115% |
| O=S(=O)(NC1CCC(c2cc(F)ccc2F)(S(=O)(=O)c2ccc(Cl)cc2)CC1)C(F)(F)F (stereo not shown) | cell-free assay |  | competition with immobilised ligand | 1 µM | remaining binding | 97% |
| Cc1ccc(NC(=O)c2ccc(C)c(C(F)(F)F)c2)cc1C#Cc1nn(C2CCC(O)CC2)c2ncnc(N)c12 (stereo not shown) | cell-free assay |  |  | 10 µM | remaining signal | 102% |
